# In ChEMBL document CHEMBL1124765, “Synthesis and biological properties of novel phosphotriesters: a new approach to the introduction of biologically active nucleotides into cells” (J Med Chem, 1990):
# Several values for one entry are separate records, joined by “and”; a condition that tells them apart may be missing. Equal entries are not always repeated.
# Legend:
# Format in all cases: functional
# Human alphaherpesvirus 1 [1] = assay: Evaluated for the minimum inhibitory concentration (MIC) in primary rabbit kidney (PRK) by 50% against herpes simplex virus type-1 (HSV-1) with strains KOS
# How it was run: (§1)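 Confluent primary rabbit kidney cell cultures infected with 100 CCID50 virus; after 1 h adsorption residual virus removed and cells incubated with varying compound concentrations. Cytopathogenicity scored when complete in infected untreated controls; MIC = concentration reducing virus-induced cytopathogenicity by 50%. Compounds tested as such or after preincubation in medium with 10% fetal calf serum, 24 h, 37 °C.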
# Mus musculus [2] = assay: Topical treatment of intracutaneous TK- herpes simplex virus type 1 of strain VMW 1837 infection of Nu/nu mice for mean day of appearance of skin lesions and/or paralysis of the hind legs at 1% concentration (v/v in DMSO)
# How it was run: (§2)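 Inocula were TK⁻ HSV-1 at 10⁶ CCID50/0.05 mL or HSV-1 KOS at 10^4.7 PFU/0.05 mL. Test formulations in DMSO were applied topically four times daily for 5 days, starting at infection. Skin lesions, hind-leg paralysis and death were recorded daily for 28 (KOS) or 49 (TK⁻) days, with five mice per group.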
# Human alphaherpesvirus 1 [3] = assay: Evaluated for the minimum inhibitory concentration (MIC) in primary rabbit kidney (PRK) by 50% upon preincubation in medium containing 10% fetal calf serum at 37 degree Celsius for 24 hr against herpes simplex virus type-1 (HSV-1) with strain KOS
# How it was run: (§3)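 Compounds were preincubated in medium with 10% fetal calf serum for 24 h at 37 °C before addition to the cells. Confluent primary rabbit kidney monolayers were infected with 100 CCID50 of virus and adsorbed for 1 h. Residual virus was removed and cells were incubated with varying compound concentrations. The endpoint was 50% reduction of cytopathogenicity, read when infected controls reached full CPE.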
# Human alphaherpesvirus 1 [4] = assay: Evaluated for the minimum inhibitory concentration (MIC) in primary rabbit kidney (PRK) by 50% against herpes simplex virus type-1 (HSV-1) with strains F; how it was run: as §1
# Human alphaherpesvirus 2 [5] = assay: Evaluated for the minimum inhibitory concentration (MIC) in primary rabbit kidney (PRK) by 50% against herpes simplex virus type-2 (HSV-2) with strains Lyons; how it was run: as §1
# Human alphaherpesvirus 2 [6] = assay: Evaluated for the minimum inhibitory concentration (MIC) in primary rabbit kidney (PRK), by 50% upon pre-incubation in medium containing 10% fetal calf serum at 37 degree Centigrade for 24 hr against herpes simplex virus type-2 (HSV-2) with strains L; how it was run: as §3
# Human alphaherpesvirus 1 [7] = assay: (§4) Evaluated for the minimum inhibitory concentration (MIC) in primary rabbit kidney (PRK), by 50% upon preincubation in medium containing 10% fetal calf serum at 37 degree Celsius for 24 hr against TK- herpes simplex virus type 1 (TK- HSV-1) with s; how it was run: as §3
# [8] = test system: Vesicular stomatitis virus; assay: Evaluated for the minimum inhibitory concentration (MIC) in primary rabbit kidney (PRK) by 50% against Vesicular stomatitis virus
# How it was run: (§5)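 Confluent primary rabbit kidney cell monolayers were infected with 100 CCID50 of virus. After 1 h adsorption, residual virus was removed and cells were incubated with serial compound concentrations. Cytopathogenicity was scored once it reached completion in untreated infected controls. The endpoint was the concentration reducing virus-induced cytopathogenicity by 50%.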
# Human alphaherpesvirus 1 [9] = assay: as §4; how it was run: as §3; remark: listed apart in the source
# Human alphaherpesvirus 2 [10] = assay: Evaluated for the minimum inhibitory concentration (MIC) in primary rabbit kidney (PRK), by 50% upon preincubation in medium containing 10% fetal calf serum at 37 degree Celsius for 24 hr against herpes simplex virus type-2 (HSV-2) with strains G; how it was run: as §3
# Vaccinia virus [11] = assay: Evaluated for the minimum inhibitory concentration (MIC) in primary rabbit kidney (PRK) by 50% against Vaccinia virus; settings: Orthopoxvirus vaccinia; how it was run: as §5
# Human alphaherpesvirus 2 [12] = assay: Evaluated for the minimum inhibitory concentration (MIC) in primary rabbit kidney (PRK) by 50% against herpes simplex virus type-2 (HSV-2) with strains 196; how it was run: as §1
# Oryctolagus cuniculus = species on record: Oryctolagus cuniculus; assay: Evaluated for the minimum cytotoxic concentration (MCC) upon preincubation of rabbit kidney cells in medium containing 10% fetal calf serum at 37 degree Celsius for 24 hr
# How it was run: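 Primary rabbit kidney cell cultures were exposed to compounds, some preincubated 24 h at 37 °C in medium with 10% fetal calf serum. The minimum cytotoxic concentration was the level causing a microscopically detectable change in normal cell morphology.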
# Human alphaherpesvirus 1 [13] = assay: Evaluated for the minimum inhibitory concentration (MIC) in primary rabbit kidney (PRK) by 50% against TK- herpes simplex virus type 1 (TK- HSV-1) with strain VMW 1837; how it was run: as §5
# Human alphaherpesvirus 1 [14] = assay: Evaluated for the minimum inhibitory concentration (MIC) in primary rabbit kidney (PRK) by 50% against herpes simplex virus type-1 (HSV-1) with strains McIntyre; how it was run: as §1
# Human alphaherpesvirus 1 [15] = assay: Evaluated for the minimum inhibitory concentration (MIC) in primary rabbit kidney (PRK), by 50% against TK- herpes simplex virus type 1 (TK- HSV-1) with strain B2006; how it was run: as §5
# Vaccinia virus [16] = assay: Evaluated for the minimum inhibitory concentration (MIC) in primary rabbit kidney (PRK), by 50% upon preincubation in medium containing 10% fetal calf serum at 37 degree Celsius for 24 hr against Vaccinia virus; settings: Orthopoxvirus vaccinia; how it was run: as §3
# [17] = test system: Vesicular stomatitis virus; assay: Evaluated for the minimum inhibitory concentration (MIC) in primary rabbit kidney (PRK), by 50% upon preincubation in medium containing 10% fetal calf serum at 37 degree Celsius for 24 hr against vesicular stomatitis virus; how it was run: as §3
# Human alphaherpesvirus 1 [18] = assay: Evaluated for the minimum inhibitory concentration (MIC) in primary rabbit kidney (PRK), by 50% upon preincubation in medium containing 10% fetal calf serum at 37 degree Centigrade for 24 hr against herpes simplex virus type-1 (HSV-1) with strain Mc; how it was run: as §3
# Mus musculus [19] = assay: Topical treatment of intracutaneous TK- herpes simplex virus type 1 of strain VMW 1837 infection of Nu/nu mice for mean day of appearance of skin lesions and/or paralysis of the hind legs at 0.3% concentration (v/v in DMSO); how it was run: as §2
# Mus musculus [20] = assay: Topical treatment of intracutaneous TK- herpes simplex virus type 1 of strain VMW 1837 infection of Nu/nu mice for mean day of appearance of skin lesions and/or paralysis of the hind legs at 3% concentration (v/v in DMSO); how it was run: as §2
# Mus musculus [21] = species on record: Mus musculus; assay: Mean time survival (MTS) of the mice at the end of 28 or 49 days.; how it was run: as §2
# Human alphaherpesvirus 1 [22] = assay: Evaluated for the minimum inhibitory concentration (MIC) in primary rabbit kidney (PRK) by 50% upon preincubation in medium containing 10% fetal calf serum at 37 degree Celsius for 24 hr against herpes simplex virus type-1 (HSV-1) with strain F; how it was run: as §3
# Human alphaherpesvirus 2 [23] = assay: Evaluated for the minimum inhibitory concentration (MIC) in primary rabbit kidney (PRK), by 50% upon pre-incubation in medium containing 10% fetal calf serum at 37 degree Centigrade for 24 hr against herpes simplex virus type-2 (HSV-2) with strains 1; how it was run: as §3
# Human alphaherpesvirus 2 [24] = assay: Evaluated for the minimum inhibitory concentration (MIC) in primary rabbit kidney (PRK) by 50% against herpes simplex virus type-2 (HSV-2) with strains G; how it was run: as §5
# Mus musculus [25] = assay: Topical treatment of intracutaneous HSV-1(KOS) herpes simplex virus type 1 infection of Nu/nu mice for mean day of appearance of skin lesions and/or paralysis of the hind legs at 0.3% concentration (v/v in DMSO); how it was run: as §2
# Human alphaherpesvirus 1 [26] = assay: Evaluated for the minimum inhibitory concentration (MIC) in primary rabbit kidney (PRK) by 50% against TK- herpes simplex virus type 1 (TK- HSV-1) with strain B2006; how it was run: as §5
# Mus musculus [27] = assay: Topical treatment of intracutaneous HSV-1(KOS) herpes simplex virus type 1 infection of Nu/nu mice for mean day of appearance of skin lesions and/or paralysis of the hind legs at 1% concentration (v/v in DMSO); how it was run: as §2
# Mus musculus [28] = assay: Topical treatment of intracutaneous HSV-1(KOS) herpes simplex virus type 1 infection of Nu/nu mice for mean day of appearance of skin lesions and/or paralysis of the hind legs at 3% concentration (v/v in DMSO); how it was run: as §2
# Vaccinia virus [29] = assay: Evaluated for the minimum inhibitory concentration (MIC) in primary rabbit kidney (PRK) by 50% against vaccinia virus; settings: Orthopoxvirus vaccinia; how it was run: as §5
# [30] = test system: Vesicular stomatitis virus; assay: Evaluated for the minimum inhibitory concentration (MIC) in primary rabbit kidney (PRK) by 50% against vesicular stomatitis virus; how it was run: as §5
# [31] = Oryctolagus cuniculus, kidney, read-out: MCC
smiles,measurement,setting,value
CS(=O)(=O)c1ccc(OP(=O)(OCCOCn2cnc3c(O)nc(N)nc32)OCCOCn2cnc3c(O)nc(N)nc32)cc1,MIC,Human alphaherpesvirus 1 [1],0.7 µg/mL
same,Mean day appearance of lesions,Mus musculus [2],23.6
same,MIC,Human alphaherpesvirus 1 [3],0.4 µg/mL
same,MIC,Human alphaherpesvirus 1 [4],0.7 µg/mL
same,MIC,Human alphaherpesvirus 2 [5],0.4 µg/mL
same,MIC,Human alphaherpesvirus 2 [6],0.4 µg/mL
same,MIC,Human alphaherpesvirus 1 [7],150 µg/mL
same,MIC,[8],> 200 µg/mL
same,MIC,Human alphaherpesvirus 1 [9],40 µg/mL
same,MIC,Human alphaherpesvirus 2 [10],0.2 µg/mL
same,MIC,Vaccinia virus [11],> 200 µg/mL
same,MIC,Human alphaherpesvirus 2 [12],0.4 µg/mL
same,MCC,Oryctolagus cuniculus,400 µg/mL
same,MCC,Oryctolagus cuniculus; [31],400 µg/mL
same,MIC,Human alphaherpesvirus 1 [13],70 µg/mL
same,MIC,Human alphaherpesvirus 1 [14],1 µg/mL
same,MIC,Human alphaherpesvirus 1 [15],150 µg/mL
same,MIC,Vaccinia virus [16],> 200 µg/mL
same,MIC,[17],> 200 µg/mL
same,MIC,Human alphaherpesvirus 1 [18],0.7 µg/mL
same,Mean day appearance of lesions,Mus musculus [19],17.6
same,Mean day appearance of lesions,Mus musculus [20],29.7
same,MTS,Mus musculus [21],40.2 days and 40.6 days and 33.4 days
same,MIC,Human alphaherpesvirus 1 [22],0.4 µg/mL
same,MIC,Human alphaherpesvirus 2 [23],0.3 µg/mL
O=c1[nH]c(=O)n([C@H]2C[C@H](O)[C@@H](CO)O2)cc1/C=C/Br [BRIVUDINE],MIC,Human alphaherpesvirus 1 [1],0.02 µg/mL
same,Mean day appearance of lesions,Mus musculus [2],9.7
same,MIC,Human alphaherpesvirus 1 [4],0.02 µg/mL
same,MIC,Human alphaherpesvirus 2 [24],4 µg/mL
same,Mean day appearance of lesions,Mus musculus [25],6.2
same,MIC,Human alphaherpesvirus 2 [5],40 µg/mL
same,MIC,Human alphaherpesvirus 2 [12],150 µg/mL
same,MCC,Oryctolagus cuniculus; [31],> 400 µg/mL
same,MIC,Human alphaherpesvirus 1 [13],300 µg/mL
same,MIC,Human alphaherpesvirus 1 [26],200 µg/mL
same,Mean day appearance of lesions,Mus musculus [27],9.4
same,Mean day appearance of lesions,Mus musculus [28],9.4
same,MIC,Human alphaherpesvirus 1 [14],0.02 µg/mL
same,MIC,Vaccinia virus [29],7 µg/mL
same,Mean day appearance of lesions,Mus musculus [19],8.8
same,Mean day appearance of lesions,Mus musculus [20],10.8
same,MIC,[30],> 400 µg/mL
